The list is not random: actives were taken first. Their share in the collection is about 1.8%.
CHRM5 antagonist: CHRM5 antagonism in calcium assay | P08912 | CHO-hM5 cells, Fluo-8 calcium fluorescence, ACh EC80 | inhibition, % at 3 µM | 360,000 compounds, 0.59% hits;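 active = inhibition above a per-plate cutoff, the mean of that plate's test compounds plus 3 SD, cut at about 27% in these data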;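 note: 0% = acetylcholine EC80 with DMSO and 100% = DMSO without agonist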
Target sequence (P08912 whole entry, looked up): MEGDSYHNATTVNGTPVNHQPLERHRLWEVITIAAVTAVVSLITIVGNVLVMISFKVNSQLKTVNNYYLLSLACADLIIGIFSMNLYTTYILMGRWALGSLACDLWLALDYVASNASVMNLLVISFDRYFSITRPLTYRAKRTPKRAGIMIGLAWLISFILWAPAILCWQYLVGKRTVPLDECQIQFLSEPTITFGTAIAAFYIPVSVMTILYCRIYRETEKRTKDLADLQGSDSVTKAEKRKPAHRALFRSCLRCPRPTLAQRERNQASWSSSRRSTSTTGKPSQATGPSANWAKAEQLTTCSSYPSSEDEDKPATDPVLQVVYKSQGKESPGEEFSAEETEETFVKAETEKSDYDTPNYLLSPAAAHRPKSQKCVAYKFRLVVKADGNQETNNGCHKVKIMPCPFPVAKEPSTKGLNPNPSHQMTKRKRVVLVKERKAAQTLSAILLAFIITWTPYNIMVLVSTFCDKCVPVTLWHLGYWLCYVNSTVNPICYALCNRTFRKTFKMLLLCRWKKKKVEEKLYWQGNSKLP
CHRM5 PAM: potentiates acetylcholine response at human M5 receptor. CHO-K1 hM5, Fluo-8 calcium, ACh EC20 PAM; 0% = ACh EC20, 100% = ACh EC100. activation, % at 3 µM. 360,000 compounds, 0.3% hits;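 active = activation above the run cutoff, the mean activation of all test compounds plus 3 SD, cut at about 18% in these data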
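System: CHO-K1 cell line with stable human muscarinic M5 receptor expression | Also added: EC20 acetylcholine as agonist stimulus | Compound: One concentration, 3 µM final (nominal) | Timing: Fluo-8 loading 80 min at 37 °C plus 30 min room temperature | Measured by: Fluo-8 calcium dye fluorescence, kinetic read | Read-out basis: % activation, ACh-normalized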
CHRM5 agonist: CHRM5 agonism in calcium assay. 360,000 compounds, 0.19% hits. activation, % at 3 µM. CHO-K1 hM5 cells, Fluo-8 calcium fluorescence; 0% DMSO wells, 100% maximal acetylcholine response. P08912;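 active = activation above the run's mean over test compounds plus 3 SD, cut at about 23% in these data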;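 note: signal is peak over basal fluorescence ratio across the kinetic read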
M4 antag: antagonists of human muscarinic M4 receptor (CHRM4). P08173. CHO-hM4 cells, ACh EC80, Fluo-8 calcium fluorescence. inhibition, % at 3 µM. 360,000 compounds, 0.73% hits;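 active = inhibition above its plate's cutoff, the mean inhibition of sample wells plus 3 SD, cut at about 27% in these data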;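 note: 0% = acetylcholine EC80 with DMSO and 100% = DMSO without agonist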
CHRM4 PAM: CHRM4 positive allosteric modulation. P08173. CHO-K1 hM4/Gqi5, Fluo-8 calcium fluorescence, ACh EC20; 0% = ACh EC20, 100% = maximal ACh. activation, % at 3 µM. 360,000 compounds, 0.4% hits;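 active = activation above its plate's cutoff, the mean activation of sample wells plus 3 SD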
M4 ag: agonists of human muscarinic M4 receptor (CHRM4); CHO-K1 hM4/Gqi5, Fluo-8 calcium fluorescence; vehicle 0%, full acetylcholine response 100%; activation, % at 3 µM; 360,000 compounds, 0.14% hits; AID 624127;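 active = activation above the run mean over all test wells plus 3 SD, cut at about 32% in these data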;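 note: peak over basal fluorescence ratio per well then scaled between controls; 0% = DMSO wells and 100% = acetylcholine at EC100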
An asterisk follows results filed as active.

SMILES | CHRM5 antagonist | CHRM5 PAM | CHRM5 agonist | M4 antag | CHRM4 PAM | M4 ag
CC(C)C12CN3CC(C(C)C)(CN(C1)C3c1ccccc1)C2O (stereo not given) | 1 | -2 | 6 | 0 | 32* | 1
CCOc1ccc(C(=O)NCC(=O)N2CCCC2)cc1 | 12 | -6 | -2 | -10 | 2 | 3
CC(C)(C)c1ccccc1OCCN1CCCC1 | 11 | -13 | -6 | 32* | -32 | 1
CCCn1c(CCNc2nc(-c3cccc(Br)c3)cs2)nc2ccccc21 | 2 | -2 | 1 | -5 | -2 | -1
COc1ccc(/C=C/C(=O)NCC(=O)N/N=C/c2cccs2)cc1 | -4 | -2 | -3 | -2 | 4 | 2
CC(C)C[C@H]1COc2cccc(N3CCN(Cc4ccccc4F)CC3)c2S(=O)(=O)N1 | 9 | -12 | 2 | -11 | -7 | 22
CCOC(=O)N1CCN(C(=O)COC(=O)COc2c(C)cc(C)cc2C)CC1 | 5 | 4 | 1 | -15 | 24* | 1
O=C(NCc1ccccc1Cl)C(=O)c1cn(CC(=O)N2CCOCC2)c2ccccc12 | 20 | 23* | 13 | -13 | 2 | 8
Cc1ccnc(N/C=C(\C#N)c2nc(-c3cccc(Br)c3)cs2)c1 | 21 | -14 | 53* | 31* | -12 | 135*
CC(=O)Nc1ccc(S(=O)(=O)NCCC(=O)NCCOc2ccccc2)cc1 | 4 | 0 | 2 | 8 | -2 | 0
Cc1ccc(S(=O)(=O)Nc2ccc3cn[nH]c3c2)c(C)c1 | 4 | -5 | 12 | 0 | 0 | 6
OC[C@@H]1CN(Cc2ccc(Cl)cc2)C[C@H](n2cnc3c(NC4CCC4)ncnc32)O1 | -1 | -7 | 0 | -13 | 3 | 4
CCN(CC)CCN1C(=O)C(=O)/C(=C(/O)c2c(C)[nH]c(C(=O)OC)c2C)C1c1ccc(OC)cc1 (stereo not given) | 3 | -2 | -1 | 3 | 2 | 0
CCOC(=O)c1c(C)[nH]c(C)c1C(=O)COC(=O)C1CC(=O)N(CCc2ccccc2)C1 (stereo not given) | 17 | -3 | -2 | -3 | 0 | 3
Cc1ccc(C(=O)CCC(=O)Nc2ncccc2C)cc1 | 0 | 19* | 8 | -2 | 20 | 2
COc1ccccc1/C=C/C=NC1C(=O)N(c2ccccc2)[N+](C)=C1C (stereo not given) | 7 | -2 | -5 | 3 | -6 | 6
Cc1ccccc1S(=O)(=O)NC1OC(=O)C(Cl)=C1Cl (stereo not given) | -7 | 2 | 2 | -6 | 1 | 0
COc1ccccc1N1CCN(CCS(=O)(=O)c2cc(Cl)ccc2Cl)CC1 | 5 | -1 | -1 | 4 | -4 | 2
Cc1cccc(CSc2nncc(=O)[nH]2)c1 | -5 | -4 | 1 | -14 | 15* | 1
COc1cccc(/C=C/C(=O)OCC(=O)c2c[nH]c3ccccc23)c1OC | 27* | -18 | -1 | 13 | -9 | 14
CCCc1nnc(NC(=O)Cn2c(=O)oc3cc(Br)ccc32)s1 | -3 | 5 | 39* | -6 | -3 | 22
COc1ccc(C(C)(O)c2nc(-c3ccc(N(C)C)cc3)cs2)cc1 (stereo not given) | 11 | -11 | 4 | -12 | 5 | 8
COc1cc(/C=C(/C#N)C(=O)NC(C)c2ccccc2)cc(OC)c1O (stereo not given) | 0 | 0 | 12 | 2 | -4 | 33*
CC(C)(C)c1ccc(C(=O)N2CCC2(C)C(=O)NS(=O)(=O)c2ccc(C#N)cc2)cc1 (stereo not given) | 1 | 0 | 0 | -14 | 10 | 1
COc1ccc(-c2ccc(CN3C(C)C(=O)N(Cc4cn(CCC5OCCO5)nn4)CCS3(=O)=O)cc2)cc1OC (stereo not given) | -1 | 1 | 0 | -5 | -1 | 7
SMILES | CHRM5 antagonist | CHRM5 PAM | CHRM5 agonist | M4 antag | CHRM4 PAM | M4 ag
COc1ccc(CNC(=O)CCNC(=O)C2CCN(S(=O)(=O)c3ccc(OC)cc3)CC2)cc1 | -1 | -7 | -1 | -15 | 19* | 0
O=C(c1ccc(Cl)cc1)C1CCN(C(=S)Nc2ccccc2)CC1 | 3 | 2 | 1 | -7 | 4 | 1
CCCC(CCC)C(=O)Nc1ccc2c(c1)N(C(=O)CN1CCN(C)CC1)c1ccccc1CC2 | 31* | -19 | -11 | 44* | -24 | 1
CC(OC(=O)c1ccc(S(C)(=O)=O)c([N+](=O)[O-])c1)C(=O)NC1C2CC3CC(C2)CC1C3 (stereo not given) | 9 | -4 | 2 | 2 | 2 | 0
CC(=O)Nc1ccccc1OCC(=O)c1cc(C)n(Cc2cccs2)c1C | 30* | -17 | 6 | 22 | -8 | 12
COc1ccc(NC(=O)CCc2nnc3ccc(NCc4ccco4)nn23)cc1 | 14 | 28* | 1 | 16 | 39* | 18
CCC(=O)N1CCCC(C)(C(=O)Nc2nccc3cccnc23)C1 (stereo not given) | 7 | -3 | 1 | 13 | -1 | 0
COc1ccc(CCNC(=O)COC(=O)CSc2ccc(C(N)=O)cc2[N+](=O)[O-])cc1OC | 4 | -2 | -2 | -11 | 15 | 4
CN1CCC(n2[nH]c(-c3ccccc3)c(Cc3ccccc3)c2=O)CC1 | 98* | -37 | -13 | 98* | -11 | 2
O=C(COc1ccc2ccccc2c1Br)Nc1ccncc1 | 29* | -17 | 4 | 15 | -10 | 15
CCOC(=O)Nc1ccc2c(C)cc(=O)oc2c1 | 2 | -8 | 2 | 4 | 5 | 3
CCc1nc2ccc(C(=O)N(CC)CCN(C)C)cn2c1N(CC)CCOC | 0 | -2 | -2 | -11 | 6 | 1
O=C(Cc1cnc2ncnn2c1)N1CCc2c([nH]c3ccccc23)C1c1ccccn1 (stereo not given) | -5 | -11 | -6 | -8 | 4 | 2
Cc1ccc(S(=O)(=O)N2CCC(c3nc4c(nnn4Cc4ccccc4)c(=O)[nH]3)CC2)cc1 | 5 | -2 | -2 | 75* | -20 | -1
CC(=O)NC(=O)NC1OC(=O)C(Cl)=C1Cl (stereo not given) | 1 | 0 | -3 | -15 | 17* | 1
CC(C)C[C@@H](CO)N(Cc1ccccc1)S(=O)(=O)N(Cc1ccccc1)[C@@H](CO)CC(C)C | 16 | -21 | -1 | 26 | -14 | 10
CCOC(=O)/C(=C/C=C1\Sc2ccccc2N1CC)C(C)=O | 23 | -16 | 47* | 14 | -9 | 18
NC(=O)CSc1nc(O)cc(=O)n1-c1ccccc1 | 2 | 1 | -1 | 0 | 17* | 1
CSCCC(NS(=O)(=O)c1ccc(Cl)cc1)C(=O)OCC(=O)c1c(C)[nH]c2ccccc12 (stereo not given) | 26 | -13 | 3 | 33* | -13 | 15
CSCCC(NC(=O)OC(C)(C)C)C(=O)NC(CC(C)C)C(N)=O (stereo not given) | 3 | 11 | 2 | 3 | 36* | 3
Cc1n[nH]c(C)c1CCNC(=O)C1CCC(=O)N(CCc2cccc(F)c2)C1 (stereo not given) | -6 | 24* | 3 | -8 | 10 | 0

Bioassay records as filed in PubChem.
